Only some compounds are listed: those with a hit (about 3.6% of all), similar ones and a draw of the others.
IMP-1 inhibitor = IMP-1 metallo-beta-lactamase inhibitors, primary screen, biochemical, epi-absorbance readout, Pseudomonas aeruginosa enzyme; inhibition, % at 5.6 µM; hit rate 0.45% among 290,000; purified IMP-1, nitrocefin hydrolysis, epi-absorbance fluorescence; AID 1556, 2009;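 active means inhibition above the mean plus 3 SD of all compounds in the same screening run, cut at about 4.5% in these data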
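System: Purified IMP-1 | Read-out basis: Percent enzyme inhibition | Controls: IMP-1 with DMSO as 0%, enzyme-free DMSO as 100% | Replicates: One well per compound | Doses: 5.6 µM nominal single concentration | Detection: Epi-absorbance fluorescence, 480 nm excitation, 530 nm emission | Incubation: 25 °C, 15 min preincubation, 25 min reaction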
pPAFAH FP inh = pPAFAH enzyme inhibitors, primary screen, biochemical, fluorescence polarization, human. Platelet-activating factor acetylhydrolase (Homo sapiens), Q13093. recombinant pPAFAH, FP-rhodamine probe fluorescence polarization. inhibition, % at 3.39 µM. hit rate 1.5% among 330,000;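 active means inhibition above the mean inhibition across the screen plus 3 SD, cut at about 25% in these data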;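 further: inhibitors block binding of the rhodamine activity-based probe so polarization drops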
PAFAH1B3 inh = PAFAH1B3 enzyme inhibitors, primary screen, biochemical, fluorescence polarization, human; hit rate 0.28% among 340,000; Platelet-activating factor acetylhydrolase IB subunit alpha1 (Homo sapiens), Q15102; inhibition, % at 3.39 µM; recombinant PAFAH1B3, FP-rhodamine probe;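 active means inhibition above the screen-wide average of all tested compounds plus 3 SD, cut at about 25% in these data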
Target sequence (Q15102 whole entry, looked up): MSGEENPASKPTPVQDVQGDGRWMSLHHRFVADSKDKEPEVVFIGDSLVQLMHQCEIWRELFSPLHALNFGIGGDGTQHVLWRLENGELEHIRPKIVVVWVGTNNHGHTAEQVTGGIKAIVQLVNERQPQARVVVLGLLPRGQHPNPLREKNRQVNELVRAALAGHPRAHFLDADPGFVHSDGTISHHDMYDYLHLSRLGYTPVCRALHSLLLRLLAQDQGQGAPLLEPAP
VIM-2 inhibitor = VIM-2 metallo-beta-lactamase inhibitors, primary screen, biochemical, epi-absorbance readout, Pseudomonas aeruginosa enzyme. purified VIM-2, nitrocefin hydrolysis, epi-absorbance fluorescence. inhibition, % at 5.6 µM. hit rate 0.89% among 290,000. AID 1527, 2009;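 active means inhibition above the mean of all tested compounds plus 3 SD, cutoff set per screening run, cut at about 7.5% in these data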;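 further: red hydrolysis product quenches plate fluorescence so inhibitors raise well fluorescence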
PAFAH2 inh = PAFAH2 enzyme inhibitors, primary screen, biochemical, fluorescence polarization, human. recombinant PAFAH2, FP-rhodamine activity probe. inhibition, % at 3.39 µM. hit rate 0.99% among 340,000. AID 492956, 2010;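 active means inhibition above the mean over all tested compounds plus 3 SD, cut at about 30% in these data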;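 further: inhibitors block probe labeling of enzyme so polarization drops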
PAFAH1B2 inh = PAFAH1B2 enzyme inhibitors, primary screen, biochemical, fluorescence polarization, human. Platelet-activating factor acetylhydrolase IB subunit alpha2 (Homo sapiens), P68402. recombinant PAFAH1B2, FP-rhodamine activity probe. inhibition, % at 3.39 µM. hit rate 1.2% among 340,000. AID 492953, 2010;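 active means inhibition above the mean of all tested compounds plus 3 SD, cut at about 24% in these data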
Target sequence (P68402 whole entry, looked up): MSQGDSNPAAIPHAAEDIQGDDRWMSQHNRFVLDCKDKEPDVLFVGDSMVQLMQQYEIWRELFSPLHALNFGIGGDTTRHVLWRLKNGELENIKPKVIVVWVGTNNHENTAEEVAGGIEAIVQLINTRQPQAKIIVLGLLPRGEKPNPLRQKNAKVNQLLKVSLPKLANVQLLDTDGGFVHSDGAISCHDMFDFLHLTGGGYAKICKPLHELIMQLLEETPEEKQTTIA
PAFAH2 FP conf = PAFAH2 enzyme inhibitors, confirmation, biochemical, fluorescence polarization, human. shares compounds with PAFAH2 inh. recombinant PAFAH2, FP-rhodamine activity probe. inhibition, % at 3.39 µM. hit rate 65% among 2,300;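 active means mean inhibition over three repeats above a set limit taken from the earlier primary screen, cut at about 30% in these data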;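 further: inhibitor blocks binding of rhodamine activity probe so polarization falls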
Of the large screens only hits and unclear results are named; the others gave an inactive call (follow-up assays come after a bar, where shown).

COc1ccc(/C=C/C(=O)OCC(=O)Nc2ncc(Cl)cc2Cl)cc1	PAFAH2 inh 37 (no result: IMP-1 inhibitor, VIM-2 inhibitor) | PAFAH2 FP conf 43
Cc1ccc(/C=C/C(=O)OCC(=O)NCc2ccccc2)o1	PAFAH2 inh 52 (no result: IMP-1 inhibitor, pPAFAH FP inh, VIM-2 inhibitor) | PAFAH2 FP conf 40
Cc1cccc(NC(=S)N(Cc2ccc(Br)cc2)Cc2ccc(C(=O)O)cc2)c1	none
CC[C@]12c3[nH]c4cc(-c5ccco5)ccc4c3CCN1C(=O)[C@@H](CC(=O)NC(C)(C)C)C[C@@H]2C(=O)N1CCN(C(=O)c2ccco2)CC1	none (no result: IMP-1 inhibitor, VIM-2 inhibitor)
Cc1cccn2c(=O)c3cc(C(=O)NC4CCCCCC4)sc3nc12	none
Cc1ccc(N=Nc2c(O)ccc3n[nH]nc23)cc1	PAFAH2 inh 30 (no result: pPAFAH FP inh) | PAFAH2 FP conf inactive
CCOC(=O)c1sc(=S)n(-c2ccccc2)c1N(C(C)=O)C(C)=O	PAFAH2 inh 35.5 | PAFAH2 FP conf inactive
CCN(CC)C(=O)CSc1nc2c(sc(=S)n2-c2ccccc2OC)c(=O)n1-c1ccccc1	PAFAH2 inh 38 | PAFAH2 FP conf inactive
N#CCC(=O)Nc1ccc(C(=O)OCC(=O)C23CC4CC(CC(C4)C2)C3)cc1	PAFAH2 inh 63.2 (no result: IMP-1 inhibitor, VIM-2 inhibitor) | PAFAH2 FP conf 61.7
CCN1CCC(O)(/C=C/c2ccc(C(C)C)cc2)C(C(=O)/C=C/c2ccc(C(C)C)cc2)C1 (configuration not stated)	none (no result: IMP-1 inhibitor, pPAFAH FP inh, VIM-2 inhibitor)
CCN(c1ccc(NC(=O)COC(=O)/C=C/c2cccs2)cc1)C(C)C	PAFAH2 inh 42 | PAFAH2 FP conf inactive
COc1ccc(NC(=O)COC(=O)c2cccc(S(=O)(=O)N(C)C)c2)cc1	PAFAH2 inh 41 (no result: pPAFAH FP inh) | PAFAH2 FP conf inactive
CCOc1ccccc1C=NNC(=O)C(=O)NN=Cc1ccccc1OCC	none (no result: IMP-1 inhibitor, pPAFAH FP inh, VIM-2 inhibitor)
C=CCNC(=O)COC(=O)/C=C/c1cccs1	PAFAH2 inh 49 | PAFAH2 FP conf inactive
Cc1nc(NC(=O)COC(=O)c2ccc(CO)cc2)c(Cl)cc1Cl	PAFAH2 inh 44 (no result: IMP-1 inhibitor, VIM-2 inhibitor) | PAFAH2 FP conf inactive
CCCN(CCC)CCCNC(=O)c1cn(CCOC)c(=O)c2c1c1ccccc1n2C	none
CCOc1ccc(CCNC(=O)COC(=O)/C=C/c2ccc(C)o2)cc1OCC	none
NC(=O)C1CCCN(Cc2c(C(=O)N3CCc4ccccc4C3)nc3ccc(Cl)cn23)C1 (configuration not stated)	none
CCS(=O)(=O)c1ccc(O)c(NC(=O)CC2(CC(=O)O)CCCC2)c1	PAFAH2 inh 37.3 | PAFAH2 FP conf inactive
CC[C@]12c3[nH]c4ccccc4c3CCN1C(=O)C(CC(=O)NCCC1=CCCCC1)C[C@@H]2C(=O)N1CCN(C(=O)C2CC2)CC1 (some centres not stated)	none (no result: IMP-1 inhibitor, VIM-2 inhibitor)
O=C1c2nc3ccccn3c2C(=O)N1Cc1ccccc1	PAFAH2 inh 38 | PAFAH2 FP conf inactive
CCCNC(=O)COC(=O)/C=C/c1ccc(C)o1	PAFAH2 inh 40 | PAFAH2 FP conf 37
O=C(NCC1CCCO1)C(Cc1ccccc1)N1C(=O)C2C3C=CC(C4CC34)C2C1=O (configuration not stated)	PAFAH2 inh 42.5 | PAFAH2 FP conf inactive
Cc1ccc(S(=O)(=O)N2CCC(C(=O)OCC(=O)N(C)C3CCS(=O)(=O)C3)CC2)cc1C (configuration not stated)	none (no result: IMP-1 inhibitor, VIM-2 inhibitor)
Cc1cccc(C)c1OCC(=O)OC/C(O)=C(\C#N)c1nc2ccccc2[nH]1	none
O=C(c1cc(-c2ccccc2Cl)on1)N1CCCC1	PAFAH2 inh 36.5 | PAFAH2 FP conf 34.7
FC(F)(F)c1cccc(NC(=S)NCc2ccccn2)c1	none
CCn1c(SCC(=O)c2c(N)n(C3CC3)c(=O)[nH]c2=O)nnc1-c1ccccc1OC	none (no result: IMP-1 inhibitor, VIM-2 inhibitor)
Cc1ccsc1C(=O)OCC(=O)NC1CCCCC1C (configuration not stated)	PAFAH2 inh 85.7 (no result: IMP-1 inhibitor, VIM-2 inhibitor) | PAFAH2 FP conf 82.3
O=C(O)C1C2C=CC(CC2)C1C(=O)O (configuration not stated)	none
Cc1ccc(-n2ncc3c2CCCC3NC(=O)CCc2cnccn2)cc1C (configuration not stated)	none
Cc1cccc(NC(=O)COC(=O)CC2CCCC2)c1C	PAFAH2 inh 52 (no result: IMP-1 inhibitor, pPAFAH FP inh, VIM-2 inhibitor) | PAFAH2 FP conf 38
CC(/C=C1\N=C(SCc2ccccc2Cl)SC1=O)=C\c1ccccc1	PAFAH2 inh 46 | PAFAH2 FP conf 45
COc1ccc(C(=O)OCC(=O)Nc2cc(C)c(C)cc2[N+](=O)[O-])cc1	PAFAH2 inh 39 | PAFAH2 FP conf 32
O=C(c1cc2c(s1)CCCC2)n1cccn1	PAFAH2 inh 63 | PAFAH2 FP conf 55
O=C1CSC(c2cccnc2)N1c1ccc(Cl)cc1 (configuration not stated)	none
COc1ccccc1CNC(=O)CSc1ccsc1[N+](=O)[O-]	none
O=C(COC(=O)c1ccc(F)c(S(=O)(=O)N2CCOCC2)c1)NC1CCCCC1	PAFAH2 inh 71.2 (no result: IMP-1 inhibitor, VIM-2 inhibitor) | PAFAH2 FP conf 60.3
CN1CCN(S(=O)(=O)c2ccc(N3CCN(c4ccc(O)cc4)CC3)c([N+](=O)[O-])c2)CC1	none (no result: IMP-1 inhibitor, VIM-2 inhibitor)
Cc1ccc(/C=C/C(=O)OCC(=O)c2ccc3c(c2)NC(=O)CO3)o1	none (no result: IMP-1 inhibitor, VIM-2 inhibitor)
COc1cc(NC(=O)Nc2cccc(Cl)c2)c(C(=O)O)cc1OC	PAFAH2 inh 32 | PAFAH2 FP conf inactive
O=C(OCc1nnc(-c2ccccc2)o1)c1ccccc1	PAFAH2 inh 57 | PAFAH2 FP conf 50
Cc1cccc(C(CC(=O)N2CCCCC2)c2ccccc2)c1O (configuration not stated)	none
COc1ccc(C(=O)OCC(=O)Nc2cc(S(=O)(=O)N3CCOCC3)ccc2N2CCCC2)cc1	PAFAH2 inh 38.5 | PAFAH2 FP conf 33.1
Cc1ccc(C)n1-c1sc2c(c1C#N)CCCC2	none
COc1ccc(OC)c(NC(=O)COC(=O)CC2CCCCC2)c1	none (no result: IMP-1 inhibitor, VIM-2 inhibitor)
Cc1cc(-n2c(C)cc(C(=O)COc3ccc(F)c(F)c3)c2C)no1	none (no result: IMP-1 inhibitor, VIM-2 inhibitor)
CCO[C@H]1OC(C(=O)O)=C[C@@H](c2coc3ccccc3c2=O)[C@@H]1CCCO	none (no result: IMP-1 inhibitor, VIM-2 inhibitor)
COc1ccc(C(=O)OCCN=C2NS(=O)(=O)c3ccccc32)cc1OC	PAFAH2 inh 42.6 | PAFAH2 FP conf inactive
COc1cc(OC)c(C2CC(=O)N3CN(c4ccccc4)CSC3=C2C#N)cc1OC (configuration not stated)	none
O=C(NCCN1C(=O)S/C(=C\c2ccc(Cl)cc2Cl)C1=O)C1=COCCO1	none (no result: IMP-1 inhibitor, VIM-2 inhibitor)
COc1ccc(NC(=O)COC(=O)CNC(=O)COc2ccccc2)cc1OC	none (no result: IMP-1 inhibitor, pPAFAH FP inh, VIM-2 inhibitor)
Cc1nn(-c2ccccc2)c(C)c1/C=C/C(=O)OCC(=O)Nc1ncc(Cl)cc1Cl	PAFAH2 inh 49 | PAFAH2 FP conf 55
N#Cc1cccc(NC(=O)CSc2sc3c(O)cc(=O)[nH]c3c2C#N)c1	PAFAH2 inh 40 | PAFAH2 FP conf inactive

Screens as filed in PubChem.
